# Test results taken from article PMC5421626 (Japanese Journal of Clinical Oncology, 2017).
# Like-named read-outs stand apart in the source and are kept apart here. Where a SMILES comes first, the peptide text is derived from it. [ ]: non-standard residue; d: D form. The star is where a group is joined. dPhe(4-NHCONH2) = NC(=O)Nc1ccc(C[C@@H](N)C(=O)O)cc1; Dihydroorotyl(S) = O=C1C[C@@H](C(=O)*)NC(=O)N1; dPhe(4-Cl) = N[C@H](Cc1ccc(Cl)cc1)C(=O)O; Phe(4-NH2) = Nc1ccc(C[C@H](N)C(=O)O)cc1; d2Nal = N[C@H](Cc1ccc2ccccc2c1)C(=O)O; Lys(iPr) = CC(C)NCCCC[C@H](N)C(=O)O; d3Pal = N[C@H](Cc1cccnc1)C(=O)O
# Legend:
# [1] = Plasma pharmacokinetics of degarelix; type: in vivo, human (Japanese patients with prostate cancer); details: for GMR (95% CI) of Ctrough values between Days 28 and 364: human plasma, LC-MS/MS, geometric mean ratio, PKAS; for Cmax / Tmax: male, human, plasma, sc
# How it was run: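 Patients got a subcutaneous 240 mg (40 mg/ml) initial dose, then 360 or 480 mg (60 mg/ml) every 84 days from Day 28, for four doses. Plasma was sampled every 28 days and assayed by validated LC-MS/MS (LOQ 0.5 ng/ml). Ctrough was taken on Days 28, 112, 196, 280 and 364, and GMRs with 95% CIs were compared. In a subset, samples 3 and 7 days after Day 28 gave Cmax and Tmax. Analysis set: PKAS.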
# serum PSA = details: Study CL-0003, 1-month regimen, cited from earlier work
# Safety assessment = type: in vivo, human (Japanese patients with prostate cancer); details: for incidence of serious AEs / incidence of ADRs / overall incidence of AEs: SAF
# How it was run: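 The safety set covered all dosed patients, given a subcutaneous 240 mg initial dose, then 360 or 480 mg maintenance every 84 days for 12 months. Recorded were AEs, serious AEs and ADRs (including injection-site reactions), with AEs graded by NCI-CTCAE v4.0, plus biochemistry, hematology, urinalysis, vital signs and 12-lead ECG. Frequencies were tabulated by MedDRA System Organ Class and Preferred Term.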
# serum testosterone [2] = details: Study CS18, 3-month regimen, cited from earlier work
# [3] = test system: serum prostate-specific antigen (PSA); test: Serum PSA response and PSA failure, Phase II 3-month degarelix study; type: in vivo, human (Japanese patients with prostate cancer); details: FAS; for median percent change in serum PSA level from baseline to Day 364: range −99.9%
# How it was run: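 Randomised 1:1 by minimisation, patients got a subcutaneous 240 mg initial dose, then from Day 28 360 or 480 mg (60 mg/ml) every 84 days for four doses. In the full analysis set, percent change in serum PSA from baseline was calculated at Days 28 and 364. PSA failure (relapse) over Days 0–364 was given as a proportion with two-sided 95% CI, and cumulative incidence by Kaplan–Meier.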
# serum testosterone [4] = test: Serum testosterone suppression; type: in vivo, human (Japanese patients with prostate cancer); details: completers–FAS
# serum testosterone [5] = details: Study CL-0003, 1-month regimen, cited from earlier work
smiles,measurement,setting,value
CC(=O)N[C@H](Cc1ccc2ccccc2c1)C(=O)N[C@H](Cc1ccc(Cl)cc1)C(=O)N[C@H](Cc1cccnc1)C(=O)N[C@@H](CO)C(=O)N[C@@H](Cc1ccc(NC(=O)[C@@H]2CC(=O)NC(=O)N2)cc1)C(=O)N[C@H](Cc1ccc(NC(N)=O)cc1)C(=O)N[C@@H](CC(C)C)C(=O)N[C@@H](CCCCNC(C)C)C(=O)N1CCC[C@H]1C(=O)N[C@H](C)C(N)=O [degarelix] (Ac-[d2Nal][dPhe(4-Cl)][d3Pal]S[Phe(4-NH2)](Dihydroorotyl(S))[dPhe(4-NHCONH2)]L[Lys(iPr)]P[dA]-NH2),GMR (95% CI) of Ctrough values between Days 28 and 364,[1]; 360 mg group,1.258 (1.114–1.421)
same,GMR (95% CI) of Ctrough values between Days 28 and 364,[1]; 480 mg group,1.752 (1.589–1.932)
same,steady state of plasma concentration,[1]; both dose groups (360 and 480 mg every 84 days),did not achieve steady state by Day 364
same,Cmax,[1]; 360 mg,74.7 ± 30 ng/mL
same,Tmax,[1]; 360 mg,71.3 h
same,Cmax,[1]; 480 mg,98.5 ± 31.7 ng/mL
same,Tmax,[1]; 480 mg,70.8 h
same,percent change in PSA at Day 28,serum PSA; 80 mg maintenance-dose group,–80.14%
same,percent change in PSA at Day 28,serum PSA; 160 mg maintenance-dose group,–79.52%
same,patients with AEs related to injection site reactions,Safety assessment; 360 mg group,50.0%
same,incidence of serious AEs,"Safety assessment; 360 mg group, 13/76",17.1%
same,incidence of ADRs,"Safety assessment; 360 mg group, 68/76",89.5%
same,overall incidence of AEs,"Safety assessment; 360 mg group, 72/76",94.7%
same,deaths (patients),"Safety assessment; 360 mg group, suicide after initial dose, before maintenance dose",One
same,patients with AEs related to injection site reactions,Safety assessment; 480 mg group,60.5%
same,patients with marked increase (≥480 ms) in QTcF on Day 364,"Safety assessment; 480 mg group, 12-lead electrocardiogram",one
same,incidence of serious AEs,"Safety assessment; 480 mg group, 7/76",9.2%
same,incidence of ADRs,"Safety assessment; 480 mg group, 71/76",93.4%
same,overall incidence of AEs,"Safety assessment; 480 mg group, 73/76",96.1%
same,patients who discontinued the treatment because of injection site reactions,Safety assessment; both groups,no patient
same,severity of injection site reactions,"Safety assessment; both groups, NCI-CTCAE v4.0",mild or moderate (Grade 1 or 2)
same,cumulative probability of serum testosterone ≤0.5 ng/ml,serum testosterone [2]; 360 mg group,89.0%
same,cumulative probability of serum testosterone ≤0.5 ng/ml,serum testosterone [2]; 480 mg group,93.3%
same,median percent change in serum PSA level from baseline to Day 28,[3]; 360 mg group (after 240 mg initial dose),−70.4%
same,proportion of patients with PSA failure (serum PSA relapse) from baseline to Day 364,[3]; 360 mg group,2.7%
same,median percent change in serum PSA level from baseline to Day 364,"[3]; 360 mg group, −51.3%",−95.05%
same,median percent change in serum PSA level from baseline to Day 28,[3]; 480 mg group (after 240 mg initial dose),−79.9%
same,proportion of patients with PSA failure (serum PSA relapse) from baseline to Day 364,[3]; 480 mg group,1.3%
same,median percent change in serum PSA level from baseline to Day 364,"[3]; 480 mg group, −44.0%",−96.43%
same,proportion of patients with a serum testosterone level ≤0.5 ng/ml from Days 28 to 364,"serum testosterone [4]; 360 mg group, 95% CI 76.85–94.45%",87.50%
same,proportion of patients with a serum testosterone level ≤0.5 ng/ml from Days 28 to 364,"serum testosterone [4]; 480 mg group, 95% CI 89.92–99.65%",97.10%
same,cumulative probability of serum testosterone ≤0.5 ng/ml,serum testosterone [5]; 80 mg maintenance-dose group,94.5%
same,cumulative probability of serum testosterone ≤0.5 ng/ml,serum testosterone [5]; 160 mg maintenance-dose group,95.2%
